First the molecules themselves.
B1: Osa-1-4 twister ribozyme (parent)
chain: CCGCCUAACACUGCCAAUGCCGGUCCCAAGCCCGGAUAAAAGUGGAGGGGGCGG

In the data set the parent is B1. Kind of data set: self-cleavage, relative activity (ratio to wild type); higher = more cleavage; co-transcriptional. In short, it runs like this:
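A DNA template for a 54-nucleotide Oryza sativa twister ribozyme was synthesised with 97 % wild-type base and 1 % of each other base at the 48 positions downstream of the cleavage site. It was transcribed in vitro for 2 h at 37 °C, allowing co-transcriptional self-cleavage, then reverse-transcribed with a template-switching oligonucleotide, PCR-amplified and deep-sequenced. Cleavage status was scored from reads with or without upstream sequence. Relative activity is fraction cleaved normalised to wild type.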
With CCGCCUAACACUGCCAAUGUCGGGCCCAAGCCCGGAUAAAAGUGGAGGGGGCGG [C20U U24G], the self-cleavage worked out at 0.08.

For the variant CCGCCUAACACUGCCAAUGUCGGACCCAAGCCCGGAUAAAAGUGGAGGGGGCGG [C20U U24A], the self-cleavage turned out to be 0.44.

Take CCGCCUAACACUGCCAAUGUCGGCCCCAAGCCCGGAUAAAAGUGGAGGGGGCGG [C20U U24C]: the self-cleavage came to 0.38.

Take CCGCCUAACACUGCCAAUGUCGGUCCCAAGCCCGGAUAAAAGUUGAGGGGGCGG [C20U G44U]: the self-cleavage was 0.87.

Consider CCGCCUAACACUGCCAAUGUCGGUCCCAAGCCCGGAUAAAAGUAGAGGGGGCGG [C20U G44A], for which the self-cleavage worked out at 0.87.

Regarding CCGCCUAACACUGCCAAUGUCGGUCCCAAGCCCGGAUAAAAGUCGAGGGGGCGG [C20U G44C], the self-cleavage is 0.88.

Take CCGCCUAACACUGCCAAUGUCGGUCCCAAGACCGGAUAAAAGUGGAGGGGGCGG [C20U C31A]: the self-cleavage is 0.05.

On to CCGCCUAACACUGCCAAUGUCGGUCCCAAGGCCGGAUAAAAGUGGAGGGGGCGG [C20U C31G], for which the self-cleavage worked out at 0.15.

For CCGCCUAACACUGCCAAUGUCGGUCCCAAGUCCGGAUAAAAGUGGAGGGGGCGG [C20U C31U], the self-cleavage was determined as 0.92.

Consider CCGCCUAACACUGCCAAUGUCGGUCCCAAGCCCGGAAAAAAGUGGAGGGGGCGG [C20U U37A], for which the self-cleavage was determined as 0.96.

For CCGCCUAACACUGCCAAUGUCGGUCCCAAGCCCGGACAAAAGUGGAGGGGGCGG [C20U U37C], the self-cleavage came out at 1.02.

Take CCGCCUAACACUGCCAAUGUCGGUCCCAAGCCCGGAGAAAAGUGGAGGGGGCGG [C20U U37G]: the self-cleavage was found to be 1.04.

Regarding CCGCCUAACACUGCCAAUGCAGGUCCCAAGACCGGAUAAAAGUGGAGGGGGCGG [C21A C31A], the self-cleavage was 0.04.

Regarding CCGCCUAACACUGCCAAUGCAGGUCCCAAGUCCGGAUAAAAGUGGAGGGGGCGG [C21A C31U], the self-cleavage turned out to be 0.21.

With CCGCCUAACACUGCCAAUGCAGGUCCCAAGGCCGGAUAAAAGUGGAGGGGGCGG [C21A C31G], the self-cleavage came out at 0.07.

For the variant CCGCCUAACACUGCCAAUGUCGGUCCCAAGCCCGGAUAAAAGUGGAGGGGGUGG [C20U C52U], the self-cleavage came to 0.96.

For the variant CCGCCUAACACUGCCAAUGUCGGUCCCAAGCCCGGAUAAAAGUGGAGGGGGGGG [C20U C52G], the self-cleavage was 0.89.

CCGCCUAACACUGCCAAUGUCGGUCCCAAGCCCGGAUAAAAGUGGAGGGGGAGG [C20U C52A]: the self-cleavage came to 0.9.

With CCGCCUAACACUGCCAAUGUCGGUCCCAAGCUCGGAUAAAAGUGGAGGGGGCGG [C20U C32U], the self-cleavage amounted to 0.15.

On to CCGCCUAACACUGCCAAUGUCGGUCCCAAGCGCGGAUAAAAGUGGAGGGGGCGG [C20U C32G], for which the self-cleavage amounted to 0.13.

Consider CCGCCUAACACUGCCAAUGUCGGUCCCAAGCACGGAUAAAAGUGGAGGGGGCGG [C20U C32A], for which the self-cleavage worked out at 0.08.

For CCGCCUAACACUGCCAAUGUCGUUCCCAAGCCCGGAUAAAAGUGGAGGGGGCGG [C20U G23U], the self-cleavage came out at 0.13.

As for CCGCCUAACACUGCCAAUGUCGAUCCCAAGCCCGGAUAAAAGUGGAGGGGGCGG [C20U G23A], the self-cleavage amounted to 0.27.

With CCGCCUAACACUGCCAAUGUCGCUCCCAAGCCCGGAUAAAAGUGGAGGGGGCGG [C20U G23C], the self-cleavage stood at 0.05.

Turning to CCGCCUAACACUGCCAAUGCAGGUCCUAAGCCCGGAUAAAAGUGGAGGGGGCGG [C21A C27U], the self-cleavage was 0.08.

Turning to CCGCCUAACACUGCCAAUGCAGGUCCAAAGCCCGGAUAAAAGUGGAGGGGGCGG [C21A C27A], the self-cleavage came out at 0.08.

With CCGCCUAACACUGCCAAUGCAGGUCCGAAGCCCGGAUAAAAGUGGAGGGGGCGG [C21A C27G], the self-cleavage amounted to 0.04.

With CCGCCUAACACUGCCAAUGUCGGUCCCAAGCCCGGAUAAAAGUGGAGGGCGCGG [C20U G50C], the self-cleavage was 0.87.

On to CCGCCUAACACUGCCAAUGUCGGUCCCAAGCCCGGAUAAAAGUGGAGGGAGCGG [C20U G50A], for which the self-cleavage was found to be 0.92.

With CCGCCUAACACUGCCAAUGUCGGUCCCAAGCCCGGAUAAAAGUGGAGGGUGCGG [C20U G50U], the self-cleavage was found to be 0.95.

Regarding CCGCCUAACACUGCCAAUGUCGGUCCCAAUCCCGGAUAAAAGUGGAGGGGGCGG [C20U G30U], the self-cleavage came out at 0.04.

On to CCGCCUAACACUGCCAAUGUCGGUCCCAAACCCGGAUAAAAGUGGAGGGGGCGG [C20U G30A], for which the self-cleavage stood at 0.05.

For the variant CCGCCUAACACUGCCAAUGUCGGUCCCAACCCCGGAUAAAAGUGGAGGGGGCGG [C20U G30C], the self-cleavage came to 0.06.

With CCGCCUAACACUGCCAAUGUCGGUCCCAAGCCCGGAUAAAAGUGGAGGGGACGG [C20U G51A], the self-cleavage is 0.85.

As to CCGCCUAACACUGCCAAUGUCGGUCCCAAGCCCGGAUAAAAGUGGAGGGGUCGG [C20U G51U], the self-cleavage turned out to be 0.63.

Consider CCGCCUAACACUGCCAAUGUCGGUCCCAAGCCCGGAUAAAAGUGGAGGGGCCGG [C20U G51C], for which the self-cleavage was found to be 0.11.

As to CCGCCUAACACUGCCAAUGUCGGUCCCAAGCCCGGAUAAAAGGGGAGGGGGCGG [C20U U43G], the self-cleavage was 0.68.

In the case of CCGCCUAACACUGCCAAUGUCGGUCCCAAGCCCGGAUAAAAGCGGAGGGGGCGG [C20U U43C], the self-cleavage was determined as 0.49.

Take CCGCCUAACACUGCCAAUGUCGGUCCCAAGCCCGGAUAAAAGAGGAGGGGGCGG [C20U U43A]: the self-cleavage worked out at 0.84.

With CCGCCUAACACUGCCAAUGCAGGUUCCAAGCCCGGAUAAAAGUGGAGGGGGCGG [C21A C25U], the self-cleavage stood at 0.16.

In the case of CCGCCUAACACUGCCAAUGCAGGUGCCAAGCCCGGAUAAAAGUGGAGGGGGCGG [C21A C25G], the self-cleavage came out at 0.07.

As for CCGCCUAACACUGCCAAUGCAGGUACCAAGCCCGGAUAAAAGUGGAGGGGGCGG [C21A C25A], the self-cleavage stood at 0.08.

For CCGCCUAACACUGCCAAUGUCGGUCCCAAGCCCUGAUAAAAGUGGAGGGGGCGG [C20U G34U], the self-cleavage amounted to 0.82.

Regarding CCGCCUAACACUGCCAAUGUCGGUCCCAAGCCCAGAUAAAAGUGGAGGGGGCGG [C20U G34A], the self-cleavage amounted to 0.95.

Consider CCGCCUAACACUGCCAAUGUCGGUCCCAAGCCCCGAUAAAAGUGGAGGGGGCGG [C20U G34C], for which the self-cleavage was 0.31.

In the case of CCGCCUAACACUGCCAAUGCAGGUCCCAAGCGCGGAUAAAAGUGGAGGGGGCGG [C21A C32G], the self-cleavage is 0.09.

As for CCGCCUAACACUGCCAAUGCAGGUCCCAAGCACGGAUAAAAGUGGAGGGGGCGG [C21A C32A], the self-cleavage was 0.08.

On to CCGCCUAACACAGCCAAUGUCGGUCCCAAGCCCGGAUAAAAGUGGAGGGGGCGG [C20U U12A], for which the self-cleavage worked out at 0.83.
